# ChEMBL document CHEMBL1131187, “Synthesis, activity, and molecular modeling of new 2, 4-dioxo-5-(naphthylmethylene)-3-thiazolidineacetic acids and 2-thioxo analogues as potent aldose reductase inhibitors” (J Med Chem, 1998)
# Target: Aldo-keto reductase family 1 member B1 (Bos taurus, UniProt P16116)
# Experiment: Evaluated in vitro for the inhibition of Aldose reductase.
# Type: functional
# Outline: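 Partially purified enzyme from beef lenses homogenized in 96 mM phosphate buffer pH 6.2 at 4 °C; supernatant after 1 h centrifugation at 4 °C. Assay at 37 °C in 96 mM phosphate pH 6.2 with NADPH (0.18 mM) and DL-glyceraldehyde (1 mM). Reaction started with NADPH; A340 decrease followed. Blanks included. Four concentrations, five measures each; IC50 by linear regression of % inhibition vs log concentration.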
row,SMILES,IC50 [nM]
1,COc1c(/C=C2\SC(=O)N(CC(=O)O)C2=O)ccc2ccccc12,150
2,O=C(O)CN1C(=O)S/C(=C\c2cc3ccccc3cc2Cl)C1=O,48
3,COc1c(/C=C2\SC(=S)N(CC(=O)O)C2=O)ccc2ccccc12,9
4,O=C(O)CN1C(=O)S/C(=C\c2ccc3ccccc3c2)C1=O,269
5,COc1cc2ccccc2cc1/C=C1\SC(=O)N(CC(=O)O)C1=O,128
6,O=C(O)CN1C(=O)/C(=C/c2ccc3ccccc3c2)SC1=S,96
7,COc1cc2ccccc2cc1/C=C1\SC(=S)N(CC(=O)O)C1=O,20
8,COc1ccc2cc(/C=C3\SC(=O)N(CC(=O)O)C3=O)ccc2c1,101
9,COc1ccc2cc(/C=C3\SC(=S)N(CC(=O)O)C3=O)ccc2c1,67
10,O=C(O)CN1C(=O)/C(=C/c2ccc3ccccc3c2[N+](=O)[O-])SC1=S,79
11,O=C(O)CN1C(=O)S/C(=C\c2ccc3ccccc3c2Br)C1=O,51
12,O=C(O)CN1C(=O)S/C(=C\c2cc3ccccc3cc2Br)C1=O,153
13,O=C(O)CN1C(=O)/C(=C/c2ccc3ccccc3c2Br)SC1=S,11
14,O=C(O)CN1C(=O)/C(=C/c2cc3ccccc3cc2Br)SC1=S,15
15,O=C(O)Cc1nn(Cc2ccc(Br)cc2F)c(=O)c2ccccc12 [PONALRESTAT],7
